Assay results taken from ChEMBL document CHEMBL2034844, “Novel multi-functional nitrones for treatment of ischemic stroke” (2012).
Activity calls are given as the source filed them. The rule behind the calls is not given here.

Tests used:
[1] = test system: Platelet; experiment: Inhibition of platelet aggregation in New Zealand rabbit platelet rich plasma assessed as maximum platelet aggregation at 2 mM after 8 mins by platelet aggregometry (reference value: 57.3 +/- 8.3%); type: functional, Oryctolagus cuniculus; design: scale not given: the % may be the effect or the level left
[2] = test system: Neuron; experiment: Neuroprotective activity against t-BHP-induced rat cerebellar granule neuronal damage at 1000 uM preincubated for 30 mins prior t-BHP challenge measured after 4 hrs by MTT assay (reference value: 49.4%); type: functional
[3] = test system: Neuron; experiment: Neuroprotective activity against t-BHP-induced rat cerebellar granule neuronal damage at 100 uM preincubated for 30 mins prior t-BHP challenge measured after 4 hrs by MTT assay (reference value: 49.4%); type: functional, cell-based
[4] = Antioxidant activity assessed as peroxynitrite radical-scavenging activity at 1 to 1000 uM by SIN-1 based chemiluminescence assay; type: functional
Method in brief: (§1)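 Peroxynitrite generated from SIN-1 dissolved in 0.1 M PBS. The mix held PBS, luminol, compound or PBS control, and SIN-1 added last to start the reaction; read-out was chemiluminescence.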

[5] = test system: Radical scavenging activity; experiment: Antioxidant activity assessed as DPPH radical-scavenging activity at 0.5 to 4 mM by spectrophotometry; type: functional
Method in brief: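 50 µL methanolic compound solution mixed with 150 µL methanolic DPPH; absorbance at 515 nm followed continuously until stable (50 min); clearance (%) calculated from the control absorbance and the reaction absorbance at 50 min.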

[6] = Antioxidant activity assessed as hydroxyl radical-scavenging activity at 1000 uM by monitoring p-NDA bleaching using spectrophotometry; type: functional
Method in brief: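 Fenton-generated hydroxyl radical from FeSO4 (final 4.0 mM) and freshly prepared H2O2 (7.3 mM). p-NDA was prepared at 1.6 mM in 50 mM NaCl. Compounds were dissolved in double-distilled water at final 125–1000 µM. p-NDA bleaching was followed as absorbance loss at 440 nm over 100 s; clearance (%) was calculated from absorbance at 0 and 100 s.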

[7] = Antioxidant activity assessed as superoxide anion-scavenging activity at 125 to 1000 uM by spectrophotometry; type: functional
Method in brief: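 Glass-cuvette mix of Tris–HCl buffer (pH 8.2), pyrogallic acid solution (0.16 mmol/L) and test sample at final 125, 250, 500 and 1000 µM; pyrogallol-autoxidation superoxide assay.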

[8] = test system: Rattus norvegicus; experiment: Neuroprotective activity in Sprague-Dawley rat tMCAO model assessed as reduction in total brain infarct volume at 110 mg/kg, ip after 24 hrs by TTC staining relative to control; type: functional; design: scale not given: the % may be the effect or the level left; details: route intraperitoneal
Method in brief: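 Adult male Sprague–Dawley rats (260–310 g), chloral hydrate anaesthesia; nylon suture occluding right MCA for 2 h, then reperfusion. Only rats with neurological score 2 or 3 used; body temperature held at 37 °C. Dosed ip 2 h after MCAO; saline vehicle controls. Killed after 22 h reperfusion; six 2-mm coronal slices stained with 0.5% TTC, 37 °C, 30 min; infarct volume by image analysis; n = 13/group.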

[9] = Antioxidant activity assessed as peroxynitrite radical-scavenging activity at 1 uM by SIN-1 based chemiluminescence assay; type: functional; method in brief: as §1
[10] = Antioxidant activity assessed as peroxynitrite radical-scavenging activity at 1000 uM by SIN-1 based chemiluminescence assay; type: functional; method in brief: as §1

SMILES	Activity [1] [%]	Activity [2]	Activity [3]	Activity [4]	Activity [5]	Activity [6] [%]	Activity [7]	Activity [8] [%]	Activity [9] [%]	Activity [10] [%]	Activity ([2]; record 2) [%]
CC(=O)Oc1ccccc1C(=O)O [ASPIRIN]	26.6										
CC(C)(C)/[N+]([O-])=C/c1cnc2ccccc2n1		53.9%	inactive	inactive	Active						
Cc1nc(C)c(CN(Cc2nc(C)c(C)nc2C)C(C)(C)C)nc1C	44.3	75.5%	Active	inactive	Active	100	inactive				
CC(C)(C)/[N+]([O-])=C\c1ccccc1				Active	Active		inactive				
Cc1nc(C)c(C)nc1C [LIGUSTRAZINE]	42.9	58.4%		inactive	Active		inactive				
Cc1nc(/C=[N+](\[O-])C(C)(C)C)c(C)nc1/C=[N+](\[O-])C(C)(C)C	37.7	80.6%	Active		Active		Active	65	31.9	99.4	
CCCc1nccnc1/C=[N+](\[O-])C(C)(C)C	48	Active	Active	Active	Active		Active				66
CCc1nccnc1/C=[N+](\[O-])C(C)(C)C	33.8	Active	Active	Active			Active				64.6
CC(C)(C)/[N+]([O-])=C/c1cccc2nccnc12		54.8%	inactive	inactive	Active						
